Measurements of several laboratories.
Target: RAF proto-oncogene serine/threonine-protein kinase (RAF1, Homo sapiens, UniProt P04049)

Compound | assay | setting | remaining binding [%]
CN(c1ccnc(CNc2nc(Nc3ccc4c(c3)CC(=O)N4)ncc2C(F)(F)F)n1)S(C)(=O)=O | cell-free assay, competition with immobilised ligand | 1 µM | 85
O=C(NCCCN1CCOCC1)c1ccc(Nc2ncc(Cl)c(-c3ccc(Cl)s3)n2)cc1 | binding, competition with immobilised ligand | 1 µM | 89
C=CC(=O)N1CCC(C(=O)NCC(=O)N2CCN(c3nc(-c4cnc(N)nc4C(F)F)nc(N4CCOCC4)n3)CC2)CC1 | binding, competition with immobilised ligand | 1 µM | 93
c1cncc(-c2cccc(Nc3nccc(NC4CCCCC4)n3)c2)c1 | binding, competition with immobilised ligand | 10 µM | 94
CC1CCCN1c1nccc(-c2cnn3ncccc23)n1 (stereo not drawn) | binding | 1 µM | 100
O=C(c1ccc(Nc2nccc(-c3cc4ccccc4s3)n2)cc1)N1CCC(N2CCCC2)CC1 | binding, competition with immobilised ligand | 1 µM | 84
COc1cnc(Nc2cccc(S(N)(=O)=O)c2)nc1N1CCN(c2ccccc2)CC1 | binding, competition with immobilised ligand | 1 µM | 100
CN(CCCC(F)(F)F)c1nccc(-c2cnn3ncccc23)n1 | binding | 1 µM | 83
CNC(=O)[C@@H]1CC[C@@H](n2c(-c3ccc4cnccc4c3)nc3ccc(C(=O)NCc4cccc(C(N)=O)c4)cc32)C1 | binding, competition with immobilised ligand | 1 µM | 82
O=C(Nc1c[nH]nc1C(=O)NC1CCNCC1)c1cc(F)cc(F)c1 | binding, competition with immobilised ligand | 1 µM | 100
COc1ccc2c(O[C@@H]3C[C@H]4C(=O)N[C@]5(C(=O)O)CC5/C=C\CCCCC[C@H](NC(=O)OC5CCCC5)C(=O)N4C3)cc(-c3csc(NC(=O)C(C)C)n3)nc2c1C (stereo partly drawn) | cell-free assay, competition with immobilised ligand | 1 µM | 95
CN(C)c1ncc(F)c(-c2cnn3ncccc23)n1 | binding | 1 µM | 96
CNC(=O)Nc1ccc2c(c1)[C@@]1(CC2)OC(=O)N(CC(=O)N(Cc2ccc(F)cc2)[C@@H](C)C(F)(F)F)C1=O | cell-free assay, competition with immobilised ligand | 1 µM | 100
CN(C)c1nccc(-c2cnn3ncccc23)n1 | binding | 1 µM | 100
C[C@@H]1CN(c2ccc3ncc(-c4ccc5[nH]nc(C6CC6)c5c4)n3n2)C[C@H](C)O1 | binding, competition with immobilised ligand | 0.5 µM | 100
N#Cc1ccccc1CSc1nnc2c(n1)[nH]c1ccccc12 | binding, competition with immobilised ligand | 10 µM | 100
O=C(NC[C@@H]1[C@H]2CN(C(=O)OCc3cc(C(F)(F)F)cc(C(F)(F)F)c3)C[C@@H]12)c1ccc2[nH]nnc2c1 | cell-free assay, competition with immobilised ligand | 1 µM | 100
c1cnn2ncc(-c3ccnc(N4CCC45COC5)n3)c2c1 | binding | 1 µM | 73
O=C(Nc1cccnn1)N1CC(C/C=C/c2cncc(Oc3ccc(C(F)(F)F)cn3)n2)C1 | cell-free assay, competition with immobilised ligand | 1 µM | 100
N[C@@H]1CCN(c2nccc(-c3cnn4ncccc34)n2)C1 | binding | 1 µM | 80
Cc1c(C(=O)O)cc(-c2ccc(C3CCNCC3)cc2)c2ccc(-c3ccc(C(F)(F)F)cc3)cc12 | binding, competition with immobilised ligand | 1 µM | 80
CC(C)(C)c1ccc(-c2nc(CBr)nn2-c2cccc(O)c2)cc1 | cell-free assay, competition with immobilised ligand | 10 µM | 87
Cc1nccc(COC(=O)N2C[C@@H]3[C@@H](CNC(=O)c4ccc5[nH]nnc5c4)[C@@H]3C2)n1 | cell-free assay, competition with immobilised ligand | 1 µM | 94
C[C@@H]1CCN(c2nccc(-c3cnn4ncccc34)n2)C1 | binding | 1 µM | 100
